# Platelet DG rel: inhibitors of platelet dense granule secretion, primary screen, cell-based, MLPCN, human platelets; human platelet-rich plasma, SFLLRN dense granule ATP release, luminescence; inhibition, %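 (compounds screened at 7.5 µM in platelet-rich plasma)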; actives 0.22% (n = 300,000); AID 1663, 2009;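 active = mean replicate score, as percent of positive control, at or above 50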
# SENP1 inh: human SENP1 catalytic domain inhibitors, primary screen, biochemical, FRET, uHTS | Sentrin-specific protease 1 (Homo sapiens), Q9P0U3 | recombinant SENP1 catalytic domain, CyPet-SUMO1-YPet FRET cleavage | inhibition, % at 10 µM | actives 0.21% (n = 360,000);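 active = inhibition at least 30% at 10 µM, raw YFP signal under a set limit, fluorescence ratio 0.5 to 1.5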
# Target sequence (Q9P0U3 419-644 limits assumed): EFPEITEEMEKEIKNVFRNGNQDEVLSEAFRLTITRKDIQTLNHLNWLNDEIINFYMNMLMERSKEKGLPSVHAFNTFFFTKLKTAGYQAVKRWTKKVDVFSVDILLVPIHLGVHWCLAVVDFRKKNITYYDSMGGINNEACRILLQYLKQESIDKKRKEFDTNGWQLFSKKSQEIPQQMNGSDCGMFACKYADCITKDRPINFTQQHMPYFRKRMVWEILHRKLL
#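 Assay system – human recombinant His6-tagged SENP1 catalytic domain enzyme · Input – SENP1 enzyme, 20 pM final · Buffer or medium – Tris pH 8 buffer plus EDTA, NaCl, BME, BSA, NP40, catalase · Schedule – 50 min reaction at room temperature · Technique – FRET read of cyan and yellow fluorescence · Control set – no-enzyme wells low, DMSO-plus-enzyme wells high control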
# SENP6 inh: SENP6 protease inhibitors, primary screen, biochemical, luminescence, uHTS; inhibition, % at 10 µM; Recombinant SENP6 catalytic domain, aminoluciferin luminescence; AID 2599, 2010; actives 1.8% (n = 330,000); Sentrin-specific protease 6 (Homo sapiens), Q9GZR1;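 active = inhibition above about 50% at the single tested dose, limit read from the data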
# SENP8 block-1: human SENP8 protease inhibitors, primary screen, biochemical, fluorescence, Nedd8 protein substrate, uHTS. inhibition, % at 20 µM. AID 602440, 2012. recombinant SENP8. Sentrin-specific protease 8 (Homo sapiens), Q96LD8. actives 0.64% (n = 360,000); in the data active = inhibition mostly above about 40%, no sharp cut-off; inactive = mostly below about 27%
# SENP7 inh: SENP7 protease inhibitors, primary screen, biochemical, luminescence, uHTS; inhibition, % at 5 µM; recombinant SENP7, Z-RLRGG-aminoluciferin luminescence, 40 min; actives 1.5% (n = 330,000); Sentrin-specific protease 7 (Homo sapiens), Q9BQF6;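 active = inhibition above about 50% at the single test dose, limit read from the data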
# Target sequence (Q9BQF6 706-1050 limits assumed): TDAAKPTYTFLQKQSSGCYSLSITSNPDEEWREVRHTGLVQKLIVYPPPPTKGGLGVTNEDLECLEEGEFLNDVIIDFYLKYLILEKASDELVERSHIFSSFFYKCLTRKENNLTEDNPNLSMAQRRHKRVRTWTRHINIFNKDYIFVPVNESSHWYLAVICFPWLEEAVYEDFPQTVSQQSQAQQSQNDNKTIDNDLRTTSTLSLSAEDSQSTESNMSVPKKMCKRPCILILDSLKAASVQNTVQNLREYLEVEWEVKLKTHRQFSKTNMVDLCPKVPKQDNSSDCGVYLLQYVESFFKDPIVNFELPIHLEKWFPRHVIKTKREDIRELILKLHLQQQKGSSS
# SENP8 block-2: SENP8 protease inhibitors, primary screen, biochemical, luminescence; Sentrin-specific protease 8 (Homo sapiens), Q96LD8; purified SENP8, Z-RLRGG-aminoluciferin cleavage; inhibition, % at 10 µM; actives 1.2% (n = 330,000); AID 2540, 2010; in the data active = inhibition above about 50%
# SENP8 conf: human SENP8 protease inhibitors, confirmation, biochemical, Nedd8 protein substrate, single concentration; AID 624319, 2012; inhibition, % at 25 µM; actives 15% (n = 1,400); purified SENP8, Nedd8-AMC/pro-Nedd8 cleavage fluorescence, 30 min; shares compounds with SENP8 block-1; in the data active = inhibition mostly above about 39%, no sharp cut-off; inactive = mostly below about 34%
# Numbers stand for hits; 0 = inactive; - = not tested or not shown. Shown are actives, neighbours in structure and some others; about 2.6% of the full set was active somewhere.
SMILES,Platelet DG rel,SENP1 inh,SENP6 inh,SENP8 block-1,SENP7 inh,SENP8 block-2,SENP8 conf
CC(CNC(=O)CN1C(=O)NC2(CCCCC2)C1=O)c1ccccc1 (stereo not given),-,0,0,0,0,0,-
CCOC(=O)N1CCN(C(=O)COC(=O)CNC(=O)c2ccc(C)cc2)CC1,0,0,0,43,0,0,0
CCOC(=O)c1noc2c1CCC2,-,0,-,0,-,-,-
CCOC(=O)Cc1csc(NC(=O)c2cc3ccccc3o2)n1,0,0,0,0,0,0,-
CC(C)CC(=O)NC(=S)Nc1ccccc1N1CCCC1,0,0,0,59,0,0,0
Cc1ccc(-n2[nH]c(C)c(/C=N/Nc3ccc([N+](=O)[O-])cc3[N+](=O)[O-])c2=O)cc1,0,0,0,80,0,0,0
CN(C)C=Nc1nonc1N,0,0,0,45,0,0,0
Cc1cccnc1NC(=O)C1CCCN1S(=O)(=O)c1ccc(Cl)cc1 (stereo not given),0,0,0,0,0,0,-
CC1(C)SC(=S)N(/N=C/c2ccccc2)C1N(O)C(=O)Nc1ccc([N+](=O)[O-])cc1 (stereo not given),0,0,0,44,0,0,0
O=[N+]([O-])c1ccc(S(=O)(=O)N2CCN(Cc3c[nH]c4ccccc34)CC2)cc1,0,0,0,59,0,0,0
O=C(N/N=C/c1c(Cl)cccc1Cl)c1ccc(F)cc1,0,0,0,0,0,0,-
CC(C)c1ccc(NC(=S)Nc2cccc3ccccc23)cc1,0,0,0,0,0,0,-
CN1OC[C@@H]2CN(C(=O)CCc3ccccc3)[C@H](c3ccccc3Br)C[C@@H]21,-,0,-,0,-,-,-
COc1cc(C(c2c(C)[nH][nH]c2=O)c2c(C)[nH][nH]c2=O)ccc1OS(=O)(=O)c1ccccc1,0,0,0,42,0,0,0
C=CCc1ccc(OC(=O)c2ccccc2)c(OC)c1,0,0,0,48,0,0,0
CCCCN(C)c1c(C)nc2ccc(C(=O)N3CCN(C(C)=O)CC3)cn12,-,0,-,0,-,-,-
CSc1ncccc1C(=O)N1CCCC(C(=O)c2cc(F)ccc2F)C1 (stereo not given),0,0,0,57,0,0,0
COc1cccc(/C=C2/SC(=S)N(CCC(=O)N3CCOCC3)C2=O)c1,0,0,0,0,0,0,-
O=C(Nc1ccccc1)c1ccc(Nc2c([N+](=O)[O-])cc([N+](=O)[O-])c3ccccc23)cc1,0,0,0,56,0,0,0
CN(C(=S)Nc1ccc(Oc2ccccc2)cc1)c1ccc(O)cc1,0,0,-,46,-,-,0
O=C1Nc2ccc(Br)cc2C12NNc1ccccc1O2 (stereo not given),0,0,0,43,0,0,0
Cc1[nH]n(-c2ccc([N+](=O)[O-])cc2)c(=O)c1C=NCCc1c(C)[nH]c2ccccc12,0,0,0,42,0,0,0
COc1ccc(CN2C(=O)CN(S(C)(=O)=O)CC2(C)C(=O)Nc2ccc3c(c2)OCCO3)cc1OC (stereo not given),-,0,-,0,-,-,-
O=C1Cc2ccccc2C(=O)N1,-,0,-,81,-,-,84
O=C(Cc1ccccc1)NNC(=O)c1ccc(Br)o1,0,0,0,0,0,0,-
SMILES,Platelet DG rel,SENP1 inh,SENP6 inh,SENP8 block-1,SENP7 inh,SENP8 block-2,SENP8 conf
COc1ccc(S(=O)(=O)N2CCC(C(=O)N3CCN(c4ccccc4OC)CC3)CC2)cc1,0,0,0,43,0,0,0
CN(C(=S)Nc1cccnc1)c1ccc(O)cc1,0,0,-,40,-,-,0
CCOC(=O)c1sc2nc(OCc3cccnc3)cc(C)c2c1N,-,0,-,0,-,-,-
CCN(CC)S(=O)(=O)c1ccc(NCC2COc3ccccc3O2)c([N+](=O)[O-])c1 (stereo not given),0,0,0,47,0,0,0
COc1ccc(-c2nsc3c(SCc4ccccc4)ncnc23)cc1,0,0,0,0,0,0,-
CC(C)(C)c1nnc(SCC(=O)c2ccccc2)n(N)c1=O,0,0,0,0,0,0,-
O=[N+]([O-])c1ccc(C=NN2CCOCC2)s1,-,0,-,48,-,-,50
COc1cc(C(c2c(C)[nH][nH]c2=O)c2c(C)[nH][nH]c2=O)ccc1OS(=O)(=O)c1ccc(C)cc1,0,0,0,56,0,0,0
Cc1cc2c(cc1C)-n1nnnc1C(N1CCN(c3ccccc3F)CC1)C(=O)N2 (stereo not given),-,0,-,0,-,-,-
COC(=O)C1=C(C)NC(C)=C(C(=O)OC)C1c1ccc(-c2cccc([N+](=O)[O-])c2)o1,0,0,0,47,0,0,0
COc1ccc(Cc2nnc(SCC(=O)N3CCc4ccccc4C3)o2)cc1,0,0,0,39,0,0,76
O=S1(=O)CCC(N=Nc2c(O)n(Cc3ccccc3)c3ccccc23)C1 (stereo not given),0,0,0,0,0,0,-
COc1nc(NC(C)(C)C)nc(Oc2ccc(=O)n(-c3ccccc3)n2)n1,0,0,0,0,0,0,-
CC(C)(C)NC(=O)Nc1ccccc1C(N)=O,0,0,0,0,0,0,-
Cc1ccc(C(=O)Nc2ccc3c(c2)OCO3)cc1S(=O)(=O)N1CCCC1,0,0,0,0,0,0,-
Cc1ccc(NC(=O)C(=O)c2c(-c3ccccc3)cc3ccccn23)cc1S(=O)(=O)N1CCOCC1,0,0,0,52,0,0,0
COCCNC(=O)c1ccc2c3n(nc2c1)-c1ccccc1CO3,0,0,0,0,0,0,-
CCN(c1cccc(C)c1)S(=O)(=O)c1nnc(NC(=O)c2ccco2)s1,0,0,0,0,0,0,-
CC(C)[C@@H](C(=O)N[C@@H](CCc1ccc(O)cc1)C(=O)O)N(C)C(=O)[C@H](CO)NC(=O)[C@@H](O)[C@H](N)CCCCCCCCl,-,0,-,55,-,-,0
O=C(NCC(=O)N(CC1CCCO1)C(C(=O)NC1CCCC1)c1cccnc1)c1ccco1 (stereo not given),0,0,0,42,0,0,0
O=c1c2ccccc2nc2c3ccccc3cnn12,0,0,0,0,0,0,-

# Screens (PubChem)
